Calls of active or inactive are those of the source. The rule behind the calls is not given here.
Experiments:
Mus musculus [1] = test: Antagonism of 1'-benzyl-6,7-didehydro-3,14-dihydroxy-4,5alpha-epoxy-17-methyl-4',5',6',7'-tetrahydroindolo[2',3':6,7]morphinan-induced antinociceptive activity in mouse at 30 mg/kg, sc; format: functional; set-up: scale not given: the % may be the effect or the level left; details: route subcutaneous
Mu-type opioid receptor [2] = target: T1, Mu-type opioid receptor (Homo sapiens, UniProt P35372); test: Activity at human recombinant mu opioid receptor expressed in CHO cells by [35S]GTP-gamma-S binding assay; format: functional, cell-based
Outline: (§1)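 Human recombinant opioid receptors expressed in CHO cells. Agonist-stimulated [35S]GTPγS binding was measured and efficacy was referenced to DAMGO (MOR) or U69593 (KOR). Values are means of five or six experiments.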

Mu-type opioid receptor [3] = target: T1, Mu-type opioid receptor; test: Displacement of [3H]DAMGO from human recombinant mu opioid receptor expressed in CHO cells; format: cell-based
Outline: (§2)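 Radioligand displacement was run on human recombinant receptors expressed in CHO cells. The labels were [3H]DAMGO for MOR and [3H]U69593 for KOR. Values are the mean of two experiments, each in triplicate.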

[4] = target: T2, Kappa-type opioid receptor (Homo sapiens, UniProt P41145); test: Activity at human recombinant kappa opioid receptor expressed in CHO cells by [35S]GTPgammaS binding assay; format: functional, cell-based; outline: as §1
[5] = target: T2, Kappa-type opioid receptor; test: Activity at human recombinant kappa opioid receptor expressed in CHO cells by [35S]GTP-gamma-S binding assay relative to U69593; format: functional, cell-based; outline: as §1
[6] = target: T2, Kappa-type opioid receptor; test: Displacement of [3H]U-69593 from human recombinant kappa opioid receptor expressed in CHO cells; format: cell-based; outline: as §2
Mu-type opioid receptor [7] = target: T1, Mu-type opioid receptor; test: Activity at human recombinant mu opioid receptor expressed in CHO cells by [35S]GTPgammaS binding assay relative to DAMGO; format: functional, cell-based; outline: as §1
Mus musculus [8] = test: Antagonism of SNC80-induced antinociceptive effect in mouse assessed by phenylquinone-induced abdominal stretch assay at 1 mg/kg, sc; format: functional, Abdomen; set-up: scale not given: the % may be the effect or the level left; details: route subcutaneous
Outline: (§3)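 Mouse phenylquinone (PPQ) abdominal stretch assay. The test compound was given sc, and its antagonism of SNC80-induced antinociception was scored as percent antagonism of the agonist effect.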

Mus musculus [9] = species on record: Mus musculus; test: Reversal of 1'-benzyl-6,7-didehydro-3,14-dihydroxy-4,5alpha-epoxy-17-methyl-4',5',6',7'-tetrahydroindolo[2',3':6,7]morphinan-induced antinociceptive activity in mouse; format: functional
[10] = target: T3, Delta-type opioid receptor (Homo sapiens, UniProt P41143); test: Displacement of [3H]Cl-DPDPE from human recombinant delta opioid receptor expressed in CHO cells; format: cell-based
Rattus norvegicus = test: Prevention of SNC80-induced convulsions in Sprague-Dawley rat at 10 mg/kg, sc administered 20 mins before SNC80; format: functional, organism-based; set-up: dose 10 mg/kg
Outline: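 The test compound was given at 10 mg/kg sc 20 min before SNC80 (32 mg/kg), and prevention of SNC80-mediated convulsions was scored.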

Mus musculus [11] = test: Antagonism of SNC80-induced antinociceptive effect in mouse assessed by phenylquinone-induced abdominal stretch assay at 10 mg/kg, sc; format: functional, Abdomen; set-up: scale not given: the % may be the effect or the level left; details: route subcutaneous; outline: as §3
[12] = target: T3, Delta-type opioid receptor; details: CHO
Mus musculus [13] = test: Antagonism of SNC80-induced antinociceptive effect in mouse assessed by phenylquinone-induced abdominal stretch assay at 3 mg/kg, sc; format: functional, Abdomen; set-up: scale not given: the % may be the effect or the level left; details: route subcutaneous; outline: as §3
Mus musculus [14] = test: Antinociceptive activity in sc dosed mouse; format: functional
Outline: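 Antinociception was measured in the mouse PPQ-induced abdominal stretch assay after sc dosing.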

Mus musculus [15] = test: Antagonism of SNC80-induced antinociceptive effect in sc dosed mouse assessed by phenylquinone-induced abdominal stretch assay; format: functional, organism-based; details: Abdomen; outline: as §3
Mus musculus [16] = test: Reversal of SNC80-induced antinociceptive effect in mouse assessed by phenylquinone-induced abdominal stretch assay at […], icv administered 24 hrs before SNC80; format: functional, Abdomen

T3 sequence (P41143 whole entry): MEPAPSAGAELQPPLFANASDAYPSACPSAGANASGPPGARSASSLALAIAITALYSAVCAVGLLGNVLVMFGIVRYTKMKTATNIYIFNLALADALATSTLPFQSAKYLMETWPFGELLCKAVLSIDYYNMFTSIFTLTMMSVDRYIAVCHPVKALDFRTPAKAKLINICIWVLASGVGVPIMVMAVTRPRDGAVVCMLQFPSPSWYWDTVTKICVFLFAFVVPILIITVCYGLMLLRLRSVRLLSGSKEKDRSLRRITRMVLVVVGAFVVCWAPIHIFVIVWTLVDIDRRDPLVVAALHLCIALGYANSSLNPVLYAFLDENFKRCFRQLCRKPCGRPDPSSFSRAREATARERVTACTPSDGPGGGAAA
T1 sequence (P35372 whole entry): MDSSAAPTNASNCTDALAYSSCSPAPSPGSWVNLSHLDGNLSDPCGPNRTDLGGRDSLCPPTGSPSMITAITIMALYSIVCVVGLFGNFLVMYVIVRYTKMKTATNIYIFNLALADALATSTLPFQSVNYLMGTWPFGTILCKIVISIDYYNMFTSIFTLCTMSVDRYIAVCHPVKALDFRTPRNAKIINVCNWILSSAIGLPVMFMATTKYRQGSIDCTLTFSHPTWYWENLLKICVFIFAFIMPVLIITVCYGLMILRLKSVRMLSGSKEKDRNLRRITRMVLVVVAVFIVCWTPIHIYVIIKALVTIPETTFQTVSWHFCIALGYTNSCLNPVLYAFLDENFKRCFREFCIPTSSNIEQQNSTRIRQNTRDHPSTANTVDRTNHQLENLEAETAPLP
T2 sequence (P41145 whole entry): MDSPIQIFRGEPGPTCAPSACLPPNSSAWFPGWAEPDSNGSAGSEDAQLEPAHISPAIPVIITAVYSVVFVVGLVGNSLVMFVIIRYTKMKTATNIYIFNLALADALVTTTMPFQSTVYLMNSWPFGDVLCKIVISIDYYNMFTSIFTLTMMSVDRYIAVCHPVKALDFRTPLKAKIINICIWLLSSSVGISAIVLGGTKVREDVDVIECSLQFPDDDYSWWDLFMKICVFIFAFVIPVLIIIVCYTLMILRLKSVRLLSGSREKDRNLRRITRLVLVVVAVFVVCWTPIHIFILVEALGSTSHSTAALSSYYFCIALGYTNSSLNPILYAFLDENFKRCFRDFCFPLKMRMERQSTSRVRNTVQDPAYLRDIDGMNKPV

Row | SMILES | Ke (Mu-type opioid receptor [2]) [nM] | Ki (Mu-type opioid receptor [3]) [nM] | EC50 [4] [nM] | Activity [5] [%] | Ki [6] [nM] | EC50 (Mu-type opioid receptor [2]) [nM] | Activity (Mu-type opioid receptor [7]) [%] | Ke [4] [nM] | other results
1 | Oc1ccc2c3c1O[C@H]1c4[nH]c5ccccc5c4C[C@@]4(O)[C@@H](C2)N(CC2CC2)CC[C@]314 [NALTRINDOLE] | – | – | – | – | – | – | – | – | Activity (Mus musculus [1]): 40%
2 | Oc1ccc2c3c1O[C@H]1c4c(c5c(n4CCc4ccccc4)CCCC5)C[C@@]4(O)C(C2)N(CC2CC2)CC[C@]314 | 5.66 | 7.46 | 13.8 | 76 | – | – | – | – | –
3 | Oc1ccc2c3c1O[C@H]1c4c(c5c(n4CC4CCCCC4)CCCC5)C[C@@]4(O)C(C2)N(CC2CC2)CC[C@]314 | 11.6 | 18.5 | 54.3 | 84 | 24.9 | – | – | – | –
4 | CN1CC[C@]23c4c5ccc(O)c4O[C@H]2c2c(c4c(n2CCc2ccccc2)CCCC4)C[C@@]3(O)C1C5 | – | 15.4 | 131 | 76 | 163 | 175 | 71 | – | –
5 | CCn1c2c(c3c1[C@@H]1Oc4c(O)ccc5c4[C@@]14CCN(C)C(C5)[C@]4(O)C3)CCCC2 | – | 25.8 | 98.2 | 66 | 168 | 175 | 41 | – | –
6 | Cn1c2c(c3c1[C@@H]1Oc4c(O)ccc5c4[C@@]14CCN(CC1CC1)[C@H](C5)[C@]4(O)C3)CCCC2 | 4.3 | 5.76 | – | – | 4.11 | – | – | 12.2 | –
7 | CCn1c2c(c3c1[C@@H]1Oc4c(O)ccc5c4[C@@]14CCN(CC1CC1)C(C5)[C@]4(O)C3)CCCC2 | 5.32 | 5.06 | 14.3 | 63 | 7.38 | – | – | – | –
8 | Oc1ccc2c3c1O[C@H]1c4c(c5ccccc5n4Cc4ccccc4)C[C@@]4(O)C(C2)N(CC2CC2)CC[C@]314 | – | – | – | – | – | – | – | – | Activity (Mus musculus [8]): 57%
9 | O=C1CC[C@@]2(O)[C@H]3Cc4ccc(O)c5c4[C@@]2(CCN3CC2CC2)[C@H]1O5 [NALTREXONE] | – | – | – | – | – | – | – | – | AD50 (Mus musculus [9]): 0.02 mg/kg
10 | Oc1ccc2c3c1O[C@H]1c4c(c5c(n4CC4CC4)CCCC5)C[C@@]4(O)C(C2)N(CC2CC2)CC[C@]314 | – | 2.52 | – | – | 2.51 | – | – | 11.8 | –
11 | Oc1ccc2c3c1O[C@H]1c4c(c5c(n4Cc4ccccc4)CCCC5)C[C@@]4(O)C(C2)N(CC2CC2)CC[C@]314 | 8.13 | 5.39 | – | – | 6.29 | – | – | 49.8 | Ki [10]: 2.94 nM; Activity (Rattus norvegicus): Active; Activity (Mus musculus [11]): 54%; Ke [12]: 2.23 nM; Activity (Mus musculus [13]): 54%
12 | CN1CC[C@]23c4c5ccc(O)c4O[C@H]2c2c(c4c(n2Cc2ccccc2)CCCC4)C[C@@]3(O)C1C5 | – | 88.9 | 1750 | 43 | 289 | 732 | 44 | – | ED50 (Mus musculus [14]): 5.1 mg/kg; Activity (Mus musculus [15]): inactive; Activity (Mus musculus [16]): >50%
13 | CN1CC[C@]23c4c5ccc(O)c4O[C@H]2c2c(c4c(n2C)CCCC4)C[C@@]3(O)C1C5 | – | – | 97.2 | 69 | 89.1 | 222 | 39 | – | –
14 | CN1CC[C@]23c4c5ccc(O)c4O[C@H]2c2c(c4c(n2CC2CCCCC2)CCCC4)C[C@@]3(O)C1C5 | – | 17.9 | 153 | 85 | 262 | 130 | 57 | – | –
15 | Cn1cc(-c2ccccc2)c2c1[C@@H]1Oc3c(O)ccc4c3[C@@]13CCN(CC1CC1)C(C4)[C@]3(O)C2 | 4.04 | 7.6 | – | – | 18.5 | – | – | 34.1 | Ki [10]: 3.35 nM; Ke [12]: 0.62 nM
16 | CCn1cc(-c2ccccc2)c2c1[C@@H]1Oc3c(O)ccc4c3[C@@]13CCN(CC1CC1)C(C4)[C@]3(O)C2 | 10.7 | 8.75 | – | – | 24.3 | – | – | 44 | Ki [10]: 2.95 nM; Ke [12]: 0.72 nM
